Laboratory results from ChEMBL document CHEMBL4152271, “Polypharmacological profile of 1,2-dihydro-2-oxo-pyridine-3-carboxamides in the endocannabinoid system” (Eur J Med Chem, 2018).
Activity calls are given as the source filed them. The rule behind the calls is not given here.

Tests used:
U-937 [1] = experiment: Inhibition of [ethanolamine-1-3H]AEA/unlabeled AEA uptake in human U937 cells preincubated for 15 mins followed by [ethanolamine-1-3H]AEA/unlabeled AEA addition and measured after 15 mins by scintillation counting method; assay type: functional, cell-based
Summary of the method: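 Intact U937 cells (0.5x10⁶ per sample) in RPMI, preincubated with compound for 15 min at 37 °C. Then 1 nM [ethanolamine-1-³H]AEA plus unlabeled AEA (final 100 nM) added for 15 min. Stopped by rapid filtration and ice-cold PBS/1% BSA washes, radioactivity counted. At least three experiments in triplicate, mean ± SD.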

[2] = molecular target: T1, Monoacylglycerol lipase ABHD6 (Homo sapiens, UniProt Q9BV23); experiment: Inhibition of human ABHD6 expressed in HEK293 cells using 2-OG as substrate preincubated for 30 mins followed by substrate addition and measured after 5 mins by liquid scintillation spectroscopic method; assay type: cell-based
T1 sequence (Q9BV23 whole entry): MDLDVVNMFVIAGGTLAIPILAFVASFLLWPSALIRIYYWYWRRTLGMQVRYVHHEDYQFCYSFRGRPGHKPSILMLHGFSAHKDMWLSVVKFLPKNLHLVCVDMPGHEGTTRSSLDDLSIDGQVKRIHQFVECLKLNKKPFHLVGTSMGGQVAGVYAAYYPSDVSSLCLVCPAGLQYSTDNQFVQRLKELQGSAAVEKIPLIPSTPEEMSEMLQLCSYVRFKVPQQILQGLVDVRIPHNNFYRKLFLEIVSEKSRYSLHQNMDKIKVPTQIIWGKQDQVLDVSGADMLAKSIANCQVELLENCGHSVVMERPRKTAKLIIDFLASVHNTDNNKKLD
Summary of the method: (§1)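 Homogenate (40 µg) of HEK293 cells stably transfected with hABHD6 or hABHD12, compound preincubated 30 min at 37 °C in […], 0.1% BSA, pH 7.6. DMSO vehicle; WWL70 10 µM or THL 20 µM as positive controls. 10 µM 2-OG added for 5 min at 37 °C, stopped with CHCl₃:MeOH. Aqueous phase counted; no-enzyme blanks and non-transfected HEK293 hydrolysis subtracted.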

[3] = molecular target: T2, Lysophosphatidylserine lipase ABHD12 (Homo sapiens, UniProt Q8N2K0); experiment: Inhibition of human ABHD12 expressed in HEK293 cells using 2-OG as substrate preincubated for 30 mins followed by substrate addition and measured after 5 mins by liquid scintillation spectroscopic method; assay type: cell-based; summary of the method: as §1
T2 sequence (Q8N2K0 whole entry): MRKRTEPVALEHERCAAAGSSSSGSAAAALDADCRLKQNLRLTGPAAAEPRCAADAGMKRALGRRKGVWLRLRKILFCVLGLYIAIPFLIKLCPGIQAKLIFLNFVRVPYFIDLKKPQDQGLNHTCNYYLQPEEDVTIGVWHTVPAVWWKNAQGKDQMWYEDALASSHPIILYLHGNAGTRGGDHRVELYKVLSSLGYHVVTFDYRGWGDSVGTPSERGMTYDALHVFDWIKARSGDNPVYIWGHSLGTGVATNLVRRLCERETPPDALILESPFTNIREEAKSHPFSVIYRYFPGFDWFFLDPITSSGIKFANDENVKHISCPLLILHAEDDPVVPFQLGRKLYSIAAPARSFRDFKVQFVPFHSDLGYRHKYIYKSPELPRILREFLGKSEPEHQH

U-251 = experiment: Cytotoxicity against human U251MG cells assessed as decrease in cell viability at 0.6 to 40 uM after 48 hrs by MTT assay; assay type: functional, cell-based
Summary of the method: (§2)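 U251MG (EMEM, 10% FBS) or U937 (RPMI 1640, 10% FBS) cells plated at 4x10³/well for 24h, then exposed to compounds (0–40 µM) for 48 h at 37°C. MTT reduction, formazan read at 595 nm. Viability as % of untreated control. Five independent experiments in triplicate, mean ± SD, ANOVA with Bonferroni.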

Cannabinoid receptor 1 [4] = molecular target: T3, Cannabinoid receptor 1 (Homo sapiens, UniProt P21554); experiment: Agonist activity at CB1 receptor in human U251MG cells assessed as upregulation of MICA/B expression at 10 uM after 24 hrs by cytofluorimetric method; assay type: functional, cell-based
Summary of the method: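 U251MG glioma cells seeded at 2x10⁴ cells/cm², grown 24h, washed, then exposed to vehicle or compound in complete medium for 24 h. 2x10⁵ cells stained with PE anti-MICA/B or isotype control, 20 min at 4°C, fixed in 1% formaldehyde. Flow cytometry read-out as MFI, 3 independent experiments, mean ± SD, ANOVA with Bonferroni.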

Cannabinoid receptor 1 [5] = molecular target: T3, Cannabinoid receptor 1; experiment: Agonist activity at human CB1 receptor expressed in CHO cell membranes after 90 mins by [35S]GTPgammaS binding assay; assay type: functional, cell-based
U-937 [6] = experiment: Cytotoxicity against human U937 cells assessed as decrease in cell viability at 0.6 to 40 uM after 48 hrs by MTT assay; assay type: functional, cell-based; summary of the method: as §2
Cannabinoid receptor 1 [7] = molecular target: T3, Cannabinoid receptor 1; experiment: Displacement of [3H]-CP55940 from human CB1 receptor expressed in CHO cell membranes after 90 mins
Monoglyceride lipase = molecular target: T4, Monoglyceride lipase (Homo sapiens, UniProt Q99685); experiment: Inhibition of MAGL in human U937 cells using 2-OG containing […] as substrate preincubated for 30 mins followed by substrate addition and measured after 15 mins by liquid scintillation spectroscopic method; assay type: cell-based
T4 sequence (Q99685 whole entry): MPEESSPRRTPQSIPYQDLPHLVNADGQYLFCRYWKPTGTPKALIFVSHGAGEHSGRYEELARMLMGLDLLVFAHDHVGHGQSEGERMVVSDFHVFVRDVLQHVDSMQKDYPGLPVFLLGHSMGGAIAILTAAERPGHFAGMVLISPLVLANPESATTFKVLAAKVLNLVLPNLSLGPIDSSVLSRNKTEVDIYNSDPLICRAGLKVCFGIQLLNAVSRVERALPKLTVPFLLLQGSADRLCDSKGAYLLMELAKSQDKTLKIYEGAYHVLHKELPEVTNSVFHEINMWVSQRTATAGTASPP
Summary of the method: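 U937 cell homogenate (100 µg) in 10 mM Tris-HCl, 1 mM EDTA, pH 8, 0.1% fatty acid-free BSA. Compound at 10 µM screening concentration, 30 min at 37 °C. FAAH: 100 nM AEA with 1 nM [³H]AEA tracer. MAGL: 1 µM 2-OG with 1 nM tritiated tracer. Both 15 min at 37 °C, stopped with CHCl₃:MeOH (1:1), aqueous phase counted.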

Cannabinoid receptor 2 = Cannabinoid receptor 2 (Homo sapiens, UniProt P34972); experiment: Displacement of [3H]-CP55940 from human CB2 receptor expressed in CHO cell membranes after 90 mins
Summary of the method: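 Membranes expressing hCB1 or hCB2 (stably transfected CHO) in 50 mM Tris-HCl, 2.5 mM EDTA, 5 mM MgCl₂, 0.5% fatty acid-free BSA, pH 7.4. Nonspecific binding with 10 µM […]. GF/B filtration, radioactivity counted, Ki derived. Mean ± SD, at least 3 experiments in triplicate.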

T3 sequence (P21554 whole entry): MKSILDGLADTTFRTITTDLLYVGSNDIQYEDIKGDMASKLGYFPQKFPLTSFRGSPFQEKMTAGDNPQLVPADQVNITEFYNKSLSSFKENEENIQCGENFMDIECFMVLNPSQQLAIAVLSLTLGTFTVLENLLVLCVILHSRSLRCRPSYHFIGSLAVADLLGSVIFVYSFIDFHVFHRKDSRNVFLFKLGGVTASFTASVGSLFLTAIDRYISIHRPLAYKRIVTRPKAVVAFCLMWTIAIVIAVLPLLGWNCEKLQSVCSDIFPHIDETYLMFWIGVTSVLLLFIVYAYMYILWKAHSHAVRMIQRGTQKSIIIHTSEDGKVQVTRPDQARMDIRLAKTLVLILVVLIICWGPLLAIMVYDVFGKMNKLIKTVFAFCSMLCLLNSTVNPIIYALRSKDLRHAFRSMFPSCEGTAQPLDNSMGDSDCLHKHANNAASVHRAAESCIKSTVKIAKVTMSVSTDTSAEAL
Cannabinoid receptor 2, sequence (P34972 whole entry): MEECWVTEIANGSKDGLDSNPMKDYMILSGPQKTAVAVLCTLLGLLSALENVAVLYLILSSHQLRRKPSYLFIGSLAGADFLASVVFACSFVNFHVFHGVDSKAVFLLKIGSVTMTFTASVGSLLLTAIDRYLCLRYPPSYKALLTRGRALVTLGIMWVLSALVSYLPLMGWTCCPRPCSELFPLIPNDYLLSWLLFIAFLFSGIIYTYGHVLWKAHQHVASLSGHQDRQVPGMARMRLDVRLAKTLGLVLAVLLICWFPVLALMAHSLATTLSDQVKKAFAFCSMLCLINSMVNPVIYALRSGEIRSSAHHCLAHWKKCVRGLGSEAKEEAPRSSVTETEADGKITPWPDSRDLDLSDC

Row | Compound | IC50 (U-937 [1]) | IC50 [2] | IC50 [3] | Activity (U-251) | Activity (Cannabinoid receptor 1 [4]) | EC50 (Cannabinoid receptor 1 [5]) | Activity (U-937 [6]) | Ki (Cannabinoid receptor 1 [7]) | IC50 (Monoglyceride lipase) | Ki (Cannabinoid receptor 2)
1 | Cc1c(Br)cnc(OCc2ccc(F)cc2)c1C(=O)NC1CCCCCC1 | 620 nM | 530 nM | > 10000 nM | inactive | Active | 182 nM | Active | 113 nM | > 10000 nM | 606 nM
2 | Cc1c(Br)cn(Cc2ccc(F)cc2)c(=O)c1C(=O)NC1CCCCCC1 | 930 nM | > 10000 nM | 2100 nM | inactive | Active | 1.4 nM | Active | 2.3 nM | > 10000 nM | 3.5 nM
3 | COc1ccc(-c2cn(Cc3ccc(F)cc3)c(=O)c(C(=O)NC3CCCCCC3)c2C)cc1 | 280 nM | > 10000 nM | > 10000 nM | inactive | Active | 96 nM | Active | 30.7 nM | > 10000 nM | 7.9 nM
